High-throughput results: PubChem, The Scripps Research Institute Molecular Screening Center
S1P1 ag-PAM: agonists and agonism potentiators of human S1P1 receptor. S1P1 CRE-bla cells, forskolin, beta-lactamase FRET, potentiator mode; S1P1 agonist co-added at EC20, 2 nM; 100% = saturating reference agonist, 0% = basal. activation, % at 9.5 µM. P21453. 56,000 tested, 0.57% active;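 active = activation above a cutoff set at the mean activation of all tested compounds plus 3 SD, cut at about 54% in these data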;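 also: forskolin at 4 µM as EC80 and the EC20 agonist is SEW2871; 100% = SEW2871 at its EC100 plus forskolin at EC80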
Target sequence (P21453 whole entry, looked up): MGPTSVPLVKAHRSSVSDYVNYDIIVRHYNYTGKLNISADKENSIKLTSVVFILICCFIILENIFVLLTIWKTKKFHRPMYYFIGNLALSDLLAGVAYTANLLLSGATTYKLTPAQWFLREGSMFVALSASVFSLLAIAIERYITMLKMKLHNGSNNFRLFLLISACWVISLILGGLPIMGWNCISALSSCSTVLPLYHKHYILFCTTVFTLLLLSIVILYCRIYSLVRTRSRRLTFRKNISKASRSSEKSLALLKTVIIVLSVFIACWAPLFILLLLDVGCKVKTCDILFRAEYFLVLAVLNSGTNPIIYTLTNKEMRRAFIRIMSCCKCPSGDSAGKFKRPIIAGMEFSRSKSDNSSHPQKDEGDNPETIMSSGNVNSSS
HTR1E agonist: agonists of human 5-HT1E serotonin receptor; P28566; CHO 5-HT1E Ga15 NFAT-bla reporter, FRET; 0% DMSO wells, 100% control agonist wells; activation, % at 6 µM; 65,000 tested, 0.69% active; AID 574;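 active = activation above a set limit, the screen-wide mean activation plus 3 SD, cut at about 8.5% in these data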;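 also: 100% = positive control agonist at 1 µM giving full maximal response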
Target sequence (P28566 whole entry, looked up): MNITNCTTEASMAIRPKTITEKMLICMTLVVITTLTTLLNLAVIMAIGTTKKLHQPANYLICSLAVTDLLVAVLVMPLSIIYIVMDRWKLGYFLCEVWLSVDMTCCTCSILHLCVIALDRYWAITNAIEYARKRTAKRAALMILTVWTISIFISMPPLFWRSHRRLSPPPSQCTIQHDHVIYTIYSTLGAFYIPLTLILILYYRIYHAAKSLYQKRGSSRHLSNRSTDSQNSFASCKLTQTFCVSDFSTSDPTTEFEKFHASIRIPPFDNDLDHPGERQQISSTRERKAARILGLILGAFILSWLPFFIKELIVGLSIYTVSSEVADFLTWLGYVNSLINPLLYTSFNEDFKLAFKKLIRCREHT
5HT1E antag: 5-HT1E (human) receptor antagonism; P28566; CHO 5-HT1E Ga15 NFAT-bla reporter, FRET, antagonist; inhibition, % at 6 µM; 65,000 tested, 0.99% active; AID 571;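 active = inhibition above a set limit, the mean inhibition across every tested compound plus 3 SD, cut at about 29% in these data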;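 also: signal is the 460 over 535 nm emission ratio of beta-lactamase substrate; 0% = agonist plus DMSO wells and 100% = wells without agonist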
5HT1a ag: agonists of human 5-HT1a serotonin receptor; P08908; CHO 5-HT1a Ga15 NFAT-bla reporter, FRET ratio; 0% basal, 100% maximal reference agonist; activation, % at 10 µM; 65,000 tested, 0.56% active; AID 567;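 active = activation above the screen-wide mean activation plus 3 SD, cut at about 19% in these data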;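 also: 0% = DMSO wells and 100% = 5-CT at EC100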
S1P3 agonist: S1P3 (human) receptor agonism; AID 373; S1P3 NFAT-BLA reporter cells, FRET ratio; relative to 1 µM S1P, basal subtracted; 60,000 tested, 0.1% active; activation, % at 4.5 µM; Q99500;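 active = activation above the screen-wide mean plus 3 SD, cut at about 4.5% in these data, passing the limit was not always enough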
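Assay system: CHO cells stably expressing human S1P3, Gα16 and NFAT-β-lactamase reporter. Timing: overnight plating, 4 h compound 37 °C, 2 h substrate RT. Signal: β-lactamase FRET emission ratio 460/535 nm. Measure: percent activation versus median 1 µM S1P response, basal-subtracted, per plate. Repeats: primary screen single test, confirmation screen in triplicate.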
5-HT1A blocker: antagonists of human 5-HT1a serotonin receptor. P08908. CHO 5-HT1a Ga15 NFAT-bla reporter, antagonist mode. inhibition, % at 10 µM. 62,000 tested, 0.68% active. AID 612;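 active = inhibition above the mean of all tested compounds plus 3 SD, cut at about 43% in these data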;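 also: receptor stimulated by 5-CT agonist at 100 nM near EC80; beta-lactamase reporter measured by ratiometric fluorescence of a cleavable substrate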
* = called active by the depositor; . = no result shown. Shown are actives, neighbours in structure and some others; about 3% of the full set was active somewhere.

SMILES | S1P1 ag-PAM | HTR1E agonist | 5HT1E antag | 5HT1a ag | S1P3 agonist | 5-HT1A blocker
CCOC(=O)c1cnc(-n2nc(C)cc2C)nc1NCc1ccc2c(c1)OCO2 | -25.5 | 0.4 | 7.7 | 0.3 | -1.3 | 43.2*
CC1CCc2cc(F)ccc2N1C(=O)c1ccc2c(c1)OCO2 (centres undefined) | 7.8 | -0.8 | 9.0 | 6.7 | -0.7 | 4.8
COc1ccc(CC(=O)Nc2cccc(-c3nnc(-c4ccc(C)cc4)o3)c2)cc1OC | 2.2 | 0.1 | 33.7* | -1.3 | -0.5 | -6.1
Cc1cc(=O)oc(C)c1C(=O)n1nc(C)c2c1C[C@@H]1[C@H]2C1(C)C | 14.5 | 0.5 | 3.7 | 1.0 | -0.5 | .
COc1cccc(-n2c(SCC(=O)NCCC3=CCCCC3)nc3n[nH]c(C)c3c2=N)c1 | -32.9 | 1.4 | -8.1 | 0.2 | -0.3 | -12.9
COc1ccccc1-n1nnnc1SCc1ccccc1 | -6.7 | -0.6 | 11.8 | -0.5 | -0.9 | 10.0
CCOc1ccccc1N1CCN(C(=O)c2ccncc2)CC1 | 5.5 | 1.5 | 2.2 | 0.3 | -1.3 | -1.3
CCOc1ccc(C(=O)N2CCC(C(=O)c3ccc4c(c3)OCCO4)CC2)cc1 | 32.6 | 1.6 | 14.2 | -1.1 | -1.3 | 12.4
N#Cc1nc(-c2cccs2)oc1NCc1ccc2c(c1)OCO2 | -21.9 | -1.3 | 3.8 | -1.0 | -5.6 | .
CCCc1nc2ccccc2c2nc(N)nn12 | -27.7 | 0.8 | 34.2* | -3.4 | 0.0 | -4.9
Cc1cccc(N2CCN(C(=O)c3cc4c(=O)n(C)c5ccccc5c4n3C)CC2C)c1 (centres undefined) | 12.5 | 1.8 | 19.1 | 0.7 | 0.1 | -12.5
O=C(CCN1CCN(c2ccccc2F)CC1)c1ccc(Br)cc1 | -2.3 | 34.4* | 2.9 | 1.4 | 2.8 | 6.8
CCC1CCCCN1C(=O)CSc1nnc(-c2cccs2)o1 (centres undefined) | 23.0 | -0.1 | 1.7 | 28.4* | -0.1 | 4.1
CNC(=O)N(C1=NCC(C)(C)S1)c1ccc(F)c(Cl)c1 | -16.4 | -0.2 | 31.1* | 1.2 | -0.6 | 12.4
CCOC(=O)N1CCC(NC(=O)c2cc3c(-c4ccccc4F)nn(C)c3s2)CC1 | -15.8 | 1.1 | -0.1 | 0.6 | -0.7 | 6.6
COc1cc2cc(CN(Cc3cccnc3)C(=O)NCc3ccccc3)c(=O)[nH]c2cc1OC | 9.8 | -1.6 | -0.6 | -2.5 | -0.6 | -8.1
O=S(=O)(NCc1cn2ccsc2n1)c1ccc(Oc2ccccc2)cc1 | 83.8* | 1.0 | 5.0 | -2.5 | -0.1 | 12.0
COC(=O)c1cccc(CSc2nnc(C)s2)c1 | -5.5 | 1.0 | -7.0 | -0.1 | -0.5 | 5.4
c1ccc(-c2noc(CN3CCN(c4ccccc4)CC3)n2)cc1 | -6.9 | -0.4 | -4.8 | -0.7 | -1.1 | 6.5
Cc1cc(NC(=O)Cc2cccs2)nn1CC(=O)NCc1ccco1 | -1.7 | 16.1* | 7.5 | -2.5 | -0.8 | 7.3
CCOC(=O)CSc1nc(N2CCOCC2)c2c(c1C#N)CC(C)(C)N(C)C2 | -2.0 | -0.9 | -6.8 | -0.4 | -3.7 | .
CCOc1cc(C)c(Cl)cc1S(=O)(=O)NCC1CCCO1 (centres undefined) | 11.7 | -1.3 | 31.0* | 0.2 | -0.7 | 12.2
CCCNC(=O)c1c(N)n(-c2ccc3c(c2)OCO3)c2nc3ccccc3nc12 | 8.5 | 0.9 | -9.1 | 2.7 | -0.4 | 5.7
Cc1[nH]nc2c1C(C(C)C)C(C#N)=C(N)O2 (centres undefined) | -1.5 | 0.3 | 0.4 | -5.8 | -0.1 | 11.9
CN(C)/C=C1\C(=O)c2ccc(N(C)C)nc2CC1c1ccccc1 (centres undefined) | -303.5 | 25.0* | -21.6 | 99.3* | 10.4 | -122.0
SMILES | S1P1 ag-PAM | HTR1E agonist | 5HT1E antag | 5HT1a ag | S1P3 agonist | 5-HT1A blocker
CCCCNC(=O)CN(C1CCCCC1)S(C)(=O)=O | -34.5 | -0.8 | -5.5 | 1.7 | -1.1 | -5.7
Cc1cccc(OCC2=NS(=O)(=O)c3ccccc3N2)c1 | -9.2 | -0.5 | -2.1 | 0.1 | 0.8 | -0.5
CCNc1nc(N)c(C(=O)c2ccc(Cl)s2)s1 | 47.1 | -0.3 | 23.0 | 1.1 | -1.7 | 55.8*
Cc1ccc(S(=O)(=O)NCCCOC(=O)Nc2ccncc2)cc1 | -9.2 | 0.3 | -0.1 | 4.3 | -0.8 | 1.0
CCN(CC(=O)Nc1c(C(=O)OC)[nH]c2ccc(C)cc12)c1ccc2c(c1)OCO2 | 7.5 | -1.1 | 6.9 | 0.1 | -0.7 | 23.9
COc1ccc(C(=O)Oc2c(CN3CCOCC3)cc(Cl)c3cccnc23)cc1 | 4.1 | 2.0 | -2.3 | 0.5 | -0.8 | 8.3
CCOc1cc(S(=O)(=O)NCc2ccccn2)c(C)cc1C | -12.9 | 0.0 | 4.6 | 53.5* | -1.0 | 2.5
COc1ccc(N2CCN(C(=O)CSc3ncccc3-c3nc4ccccc4[nH]3)CC2)cc1 | -27.6 | 0.2 | -8.2 | -1.6 | -0.5 | -9.9
Cc1ccc(-n2ncc3c(N4CCN(c5ccccc5)CC4)ncnc32)c(C)c1 | -6.8 | 0.9 | 51.4* | 1.2 | -5.4 | .
O=c1c2ccccc2nnn1CSc1nnc(C2COc3ccccc3O2)n1-c1ccccc1 (centres undefined) | 1.2 | 0.2 | 1.1 | -1.6 | 9.0* | 9.5
CC(C)[C@H](NC(=O)OC(C)(C)C)c1nnc(SCC(=O)Nc2ccc(Br)cc2)o1 | 60.8* | 0.3 | 12.3 | -2.3 | -1.0 | 35.4
Cc1c(C(=O)c2no[n+]([O-])c2C(=O)c2cnn(C)c2C)cnn1C | -22.4 | -1.1 | 9.7 | -0.7 | 0.5 | 45.6*
CNc1nc(C)c(C#N)c(-c2ccccc2)c1C(C)=O | -14.2 | 18.3* | 27.5 | 0.2 | 1.3 | 1.8
c1ccc(CCCNc2ncnc3nc[nH]c23)cc1 | 3.2 | 0.4 | -2.8 | -3.5 | -0.8 | -3.4
Nc1nc(-c2ccccc2)nc(-c2ccccc2O)n1 | 19.5 | -0.3 | 7.8 | -2.8 | -0.5 | 51.4*
COC(=O)c1ccc(-n2c(C)cc(/C=N/n3cnnc3)c2C)cc1 | 18.2 | 18.6* | 1.7 | -1.9 | -2.0 | 2.3
CCC(C)(C)n1nnnc1C(c1ccccn1)N1CCOCC1 (centres undefined) | -8.6 | -0.7 | -2.2 | -2.2 | -0.3 | 1.9
CC1(C)Cc2c(c(=S)nc(-c3ccccc3)n2CCOCCO)CO1 | . | 17.7* | 7.5 | -0.3 | . | -19.8
O=S(=O)(c1cccc(Cl)c1)N1CCCC1 | . | 130.8* | 2.6 | 2.0 | . | 0.7
CCCCOc1cccc(C(=O)Nc2ccc(N3CCN(CC)CC3)cc2)c1 | -33.7 | 0.2 | 1.5 | -4.7 | -1.0 | 8.7
CCOC(=O)Cc1csc(NC(=O)C2CCCN(S(=O)(=O)c3cnc[nH]3)C2)n1 (centres undefined) | -7.3 | 0.1 | 7.2 | 0.9 | -0.7 | -9.6
